Experiments:
[1] = Apparent volume of distribution in rat at 2 mg/kg, iv; assay type: ADME, organism-based; parameters: dose 2 mg/kg, route intravenous; conditions: in vivo, read-out: Vz
[2] = AUCall in rat at 2 mg/kg, iv; assay type: ADME, organism-based; parameters: dose 2 mg/kg, route intravenous; conditions: plasma
[3] = Cmax in rat at 2 mg/kg, iv; assay type: ADME, organism-based; parameters: dose 2 mg/kg, route intravenous; conditions: in vivo
[4] = Tmax in dog at 10 mg/kg, po; assay type: ADME, organism-based, Canis lupus familiaris; parameters: dose 10 mg/kg, route oral; conditions: in vivo
Procedure, shortened: (§1)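 Dogs dosed orally at 10 mg/kg; plasma pharmacokinetic parameters determined.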

[5] = Cmax in rat at 20 mg/kg, po; assay type: ADME, organism-based; parameters: dose 20 mg/kg, route oral; conditions: in vivo
Rattus norvegicus [6] = experiment: AUCall in rat assessed as sulfoxide metabolite level at 20 mg/kg, po; assay type: ADME, organism-based, Plasma; parameters: dose 20 mg/kg, route oral; conditions: in vivo
Procedure, shortened: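 Rats given the parent sulfide compound orally at 20 mg/kg, with plasma monitored for its in vivo sulfoxide metabolite; exposure to that metabolite is reported as AUCall. A separate i.v. dose of 2 mg/kg in rats was also monitored for this metabolite.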

[7] = Apparent volume of distribution in dog at 2 mg/kg, iv; assay type: ADME, organism-based, Canis lupus familiaris; parameters: dose 2 mg/kg, route intravenous; conditions: in vivo, read-out: Vz
[8] = Tmax in rat at 20 mg/kg, po; assay type: ADME, organism-based; parameters: dose 20 mg/kg, route oral; conditions: in vivo
[9] = AUCall in rat at 20 mg/kg, po; assay type: ADME, organism-based; parameters: dose 20 mg/kg, route oral; conditions: plasma
[10] = Solubility of the compound; assay type: physicochemical
[11] = Oral bioavailability in dog at 10 mg/kg; assay type: ADME, organism-based, Canis lupus familiaris; conditions: in vivo; procedure, shortened: as §1
Rattus norvegicus [12] = experiment: Drug metabolism in rat assessed as sulfoxide metabolite formation at 2 mg/kg, iv; assay type: ADME, organism-based; parameters: dose 2 mg/kg, route intravenous; conditions: in vivo
Procedure, shortened: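 Rats dosed i.v. at 2 mg/kg and plasma monitored in vivo for the sulfoxide metabolite. AUCall was also measured after 20 mg/kg oral dosing.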

[13] = AUCall in dog at 10 mg/kg, po; assay type: ADME, organism-based, Canis lupus familiaris; parameters: dose 10 mg/kg, route oral; conditions: plasma
[14] = Cmax in dog at 2 mg/kg, iv; assay type: ADME, organism-based, Canis lupus familiaris; parameters: dose 2 mg/kg, route intravenous; conditions: in vivo
[15] = Cmax in dog at 10 mg/kg, po; assay type: ADME, organism-based, Canis lupus familiaris; parameters: dose 10 mg/kg, route oral; conditions: in vivo; procedure, shortened: as §1
[16] = AUCall in dog at 2 mg/kg, iv; assay type: ADME, organism-based, Canis lupus familiaris; parameters: dose 2 mg/kg, route intravenous; conditions: plasma
[17] = Oral bioavailability in rat at 20 mg/kg; assay type: ADME, organism-based; conditions: in vivo

Compound `COC(=O)c1ccc2c(c1)c1c(n2CCCNc2nc(OC)cc(OC)n2)CCCC1` has a Vd [1] of 11.3 L/kg, an AUC [2] of 521 ng·h/mL and a Cmax [3] of 182 ng/mL.
For `COc1cc(OC)nc(NCCCn2c3c(c4cc(S(C)(=O)=O)ccc42)CCCC3)n1`, the Vd [1] was 3.51 L/kg, the AUC [2] was 902 ng·h/mL and the Cmax [3] was 1080 ng/mL.
`CCc1cc(CC)nc(OCCCn2c3c(c4cc(-c5nc(C)no5)ccc42)CCCC3)n1` showed a Vd [1] of 18.9 L/kg, an AUC [2] of 497 ng·h/mL and a Cmax [3] of 1050 ng/mL.
For `Cc1noc(-c2ccc3c(c2)c2c(n3CCCS(=O)(=O)N(C)C)CCCC2)n1`, the Vd [1] was 3.96 L/kg, the AUC [2] was 520 ng·h/mL and the Cmax [3] was 1240 ng/mL.
Compound `Cc1noc(-c2ccc3c(c2)c2c(n3CCCOc3cc(F)cc(F)c3)CCCC2)n1` has a Vd [1] of 22.1 L/kg, an AUC [2] of 404 ng·h/mL and a Cmax [3] of 821 ng/mL.
For `Cc1noc(-c2ccc3c(c2)c2c(n3CCCSc3cc(F)cc(F)c3)CCCC2)n1`, the Tmax [4] was 2 h, the Cmax [5] was 955 ng/mL and the AUC (Rattus norvegicus [6]) was 143 ng·h/mL. The Vd [7] was 1.8 L/kg, the Vd [1] was 3.64 L/kg and the Tmax [8] was 2.33 h. The AUC [9] was 4230 ng·h/mL, the AUC [2] was 1180 ng·h/mL and the solubility [10] was greater than 1000 µg/mL. For the same compound, the bioavailability [11] was 34%, the Drug metabolism (Rattus norvegicus [12]) was “Not Active” and the AUC [13] was 2010 ng·h/mL. It also gave a Cmax [3] of 2990 ng/mL, a Cmax [14] of 3880 ng/mL and a Cmax [15] of 625 ng/mL. For the same compound, the AUC [16] was 1750 ng·h/mL.
Work on `Cc1noc(-c2ccc3c(c2)c2c(n3CC(F)COc3cc(F)cc(F)c3)CCCC2)n1` (stereo not drawn) yielded a Cmax [5] of 747 ng/mL, a bioavailability [17] of 38% and a Vd [1] of 5.52 L/kg. The Tmax [8] was 2.67 h, the AUC [9] was 3140 ng·h/mL and the AUC [2] was 691 ng·h/mL. For the same compound, the Cmax [3] was 1710 ng/mL.

— ChEMBL document CHEMBL2176971 (Bioorg Med Chem Lett, 2012)
